Experimental data: ChEMBL document CHEMBL1131117, “Pyrimidine thioethers: a novel class of HIV-1 reverse transcriptase inhibitors with activity against BHAP-resistant HIV” (J Med Chem, 1998)

How the values were obtained:
[1] = system: Human immunodeficiency virus type 1 reverse transcriptase (Human immunodeficiency virus 1), Q72547 [P236L]; test: Inhibitory activity against HIV-1 reverse transcriptase (P236L) at 10 uM dose
Procedure, shortened: (§1)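 Recombinant HIV-1 RT homodimers (wild type or P236L mutant) were tested with compound at a single 10 µM concentration and reported as % inhibition. Reactions ran at 28 °C for 10 min and were stopped with 10% trichloroacetic acid. Acid-precipitated product was collected on glass fibre filters and counted for radioactivity.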

[2] = molecular target: Human immunodeficiency virus type 1 reverse transcriptase (Human immunodeficiency virus 1) (UniProt Q72547); test: Inhibitory activity against HIV-1 reverse transcriptase (wild type) at 10 uM dose; procedure, shortened: as §1
MT4 [3] = test: concentration of drug that inhibited p24 production by 90% in infected MT-4 cells against HIV-1-WT; format: functional; conditions: Homo sapiens
[4] = molecular target: T1, Human immunodeficiency virus type 1 reverse transcriptase (Human immunodeficiency virus 1, UniProt Q72547); test: Inhibition of HIV-1 reverse transcriptase (wild type)
Procedure, shortened: (§2)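 Wild-type HIV-1 RT homodimer run at 28 °C for 10 min. The reaction is stopped with 10% (v/v) trichloroacetic acid, and the acid-precipitated product is collected on glass fiber filters and counted for radioactivity. Compounds are screened as % inhibition at 10 µM, and IC50 values are determined from eight drug concentrations.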

[5] = molecular target: Human immunodeficiency virus type 1 reverse transcriptase (Human immunodeficiency virus 1) (UniProt Q72547); test: inhibitory activity against HIV-1 reverse transcriptase (wild type) at 10 uM dose (IC50 determined in 8 drug concentrations)
Procedure, shortened: (§3)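 HIV-1 RT homodimers (wild type or P236L) were assayed by radiolabel incorporation at 28 °C for 10 min and stopped with 10% trichloroacetic acid. Acid-insoluble product was filter-captured and counted. IC50 was derived from inhibition measured at eight drug concentrations.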

[6] = system: Human immunodeficiency virus type 1 reverse transcriptase (Human immunodeficiency virus 1), Q72547 [P236L]; test: inhibitory activity against HIV-1 reverse transcriptase (P236L) at 10 uM dose (IC50 determined in 8 drug concentrations); procedure, shortened: as §3
[7] = molecular target: Human immunodeficiency virus type 1 reverse transcriptase (Human immunodeficiency virus 1, UniProt Q72547, P236L); test: Inhibition of HIV-1 reverse transcriptase (P236L); procedure, shortened: as §3
MT4 [8] = test: concentration of drug that inhibited p24 production by 90% in infected MT-4 cells against HIV-1MF-DLV; format: functional; conditions: Homo sapiens
MT4 [9] = test: Concentration of drug that inhibited p24 production by 90% in infected MT-4 cells against HIV-1MF-DLV; format: functional; conditions: Homo sapiens
MT4 [10] = test: Concentration of drug that inhibited p24 production by 90% in infected MT-4 cells against HIV-1-WT; format: functional; conditions: Homo sapiens
[11] = molecular target: T1, Human immunodeficiency virus type 1 reverse transcriptase; test: inhibitory activity against HIV-1 reverse transcriptase (wild type; procedure, shortened: as §2
[12] = molecular target: Human immunodeficiency virus type 1 reverse transcriptase (Human immunodeficiency virus 1) (UniProt Q72547); test: inhibitory activity against HIV-1 reverse transcriptase (wild type) at 10 uM dose; procedure, shortened: as §1

Row | Structure (SMILES) | inhibition [1] | inhibition [2] | other results
1 | Nc1cc(Cl)nc(S(=O)(=O)Cc2cccc(Br)c2)n1 | 14% | – | –
2 | CCCNc1cc(Cl)nc(SCc2ccccc2)n1 | 30% | 14% | –
3 | Cc1cccc(COc2nc(N)cc(Cl)n2)c1 | 72% | 25% | –
4 | Nc1cc(Cl)nc(OCc2cccc3ccccc23)n1 | 67% | 2% | –
5 | Nc1cc(Cl)nc(SCc2cccc(F)c2)n1 | 79% | – | –
6 | Nc1cc(Cl)nc(SCCc2ccccc2)n1 | 12% | 33% | –
7 | Nc1cc(Cl)nc([S+]([O-])Cc2ccc3ccccc3c2)n1 (stereo not given) | 75% | 45% | –
8 | Clc1cc(NC2CCCCC2)nc(SCc2ccccc2)n1 | 6% | 26% | –
9 | CCOC(=O)CCSc1nc(N)cc(Cl)n1 | 7% | 11% | –
10 | Cc1cccc(CSc2nc(N)cc(Cl)n2)c1 | – | – | IC90 (MT4 [3]): 110 nM; IC50 [4]: 280 nM; inhibition [5]: 96%; inhibition [6]: 98%; IC50 [7]: 50 nM; IC90 (MT4 [8]): 1760 nM
11 | Nc1cc(Cl)nc(OCc2ccccc2)n1 | 44% | 1% | –
12 | Nc1cc(O)nc(SCc2ccc3ccccc3c2)n1 | 4% | 10% | –
13 | COc1cccc(CSc2nc(N)cc(Cl)n2)c1 | 97% | 70% | IC50 [4]: 980 nM; IC90 (MT4 [9]): 3210 nM; IC90 (MT4 [10]): 270 nM; IC50 [7]: 160 nM
14 | Cc1cc(N)nc(SCc2ccccc2)n1 | 4% | 0% | –
15 | CCN(CC)C(=O)/C=C/CSc1nc(N)cc(Cl)n1 | – | – | IC90 (MT4 [3]): 20 nM; IC50 [4]: 60 nM; inhibition [5]: 98%; inhibition [6]: 99%; IC50 [7]: 50 nM; IC90 (MT4 [8]): 110 nM
16 | CC(C)(C)c1ccc(CSc2nc(N)cc(Cl)n2)cc1 | 56% | 37% | –
17 | Nc1cc(C(F)(F)F)nc(SCc2ccc3ccccc3c2)n1 | 94% | 94% | IC50 [4]: 290 nM; IC50 [7]: 430 nM
18 | NNc1cc(Cl)nc(SCc2ccccc2)n1 | 31% | – | –
19 | Clc1cc(Cl)nc(SCc2ccccc2)n1 | 25% | 19% | –
20 | Nc1cc(N2CCCC2)nc(SCc2ccccc2)n1 | 0% | 3% | –
21 | Nc1cc(Cl)nc([S+]([O-])Cc2cccc(Br)c2)n1 (stereo not given) | 40% | – | –
22 | Cc1ccccc1CSc1nc(N)cc(Cl)n1 | 0% | 2% | –

Row | Structure (SMILES) | inhibition [1] | inhibition [2] | other results
23 | Clc1cc(Cl)nc(SCc2ccc3ccccc3c2)n1 | 23% | 0% | –
24 | Nc1cc(Cl)nc(SCc2cc(Br)cc(Br)c2)n1 | 73% | – | –
25 | Nc1cc(Cl)nc(SCc2ccc3ccccc3c2)n1 | – | – | IC90 (MT4 [3]): 220 nM; IC50 [4]: 460 nM; inhibition [5]: 87%; inhibition [6]: 96%; IC50 [7]: 150 nM; IC90 (MT4 [8]): 2760 nM
26 | CCOC(=O)c1cc(N)nc(SCc2ccc3ccccc3c2)n1 | 24% | 17% | –
27 | COC(=O)/C=C/CSc1nc(N)cc(Cl)n1 | 93% | 78% | IC50 [4]: 5250 nM; IC50 [7]: 930 nM
28 | COc1ccc(CSc2nc(N)cc(Cl)n2)cc1 | 63% | 25% | –
29 | Nc1cc(Cl)nc(SCc2cccc(Br)c2)n1 | 97% | 94% | IC90 (MT4 [3]): 350 nM; IC50 [4]: 760 nM; IC50 [7]: 140 nM; IC90 (MT4 [8]): 4520 nM
30 | Nc1cc(Cl)nc(SCc2ccc3c(c2)OCO3)n1 | 95% | 82% | –
31 | Nc1cc(Cl)nc(OCc2ccc3ccccc3c2)n1 | 80% | 63% | –
32 | Clc1cc(N2CCCCC2)nc(SCc2ccccc2)n1 | 47% | 47% | –
33 | CN(C)C(=O)/C=C/CSc1nc(N)cc(Cl)n1 | – | – | IC90 (MT4 [3]): 90 nM; IC50 [4]: 200 nM; inhibition [5]: 99%; inhibition [6]: 99%; IC50 [7]: 70 nM; IC90 (MT4 [8]): 740 nM
34 | Nc1cc(Cl)nc(SCc2cccc3ccccc23)n1 | 96% | 89% | –
35 | Clc1cc(-n2ccnc2)nc(SCc2ccc3ccccc3c2)n1 | 17% | 12% | –
36 | Clc1cc(-c2ccccc2)nc(SCc2ccc3ccccc3c2)n1 | 5% | – | –
37 | Clc1cc(N2CCCC2)nc(SCc2ccccc2)n1 | 41% | 35% | –
38 | CCNC(=O)/C=C/CSc1nc(N)cc(Cl)n1 | 55% | 40% | –
39 | C/C=C/CSc1nc(N)cc(Cl)n1 | 47% | 5% | –
40 | Nc1cc(Cl)nc(SCc2cccc(I)c2)n1 | 89% | – | –
41 | Nc1cc(Cl)nc(SCc2cc3c(cc2Cl)OCO3)n1 | 99% | 98% | IC50 [11]: 85 nM; IC50 [7]: 16 nM
42 | Nc1cc(Cl)nc(CCc2ccc3ccccc3c2)n1 | 12% | – | –
43 | Nc1cc(Cl)nc(SCc2cccc(C(F)(F)F)c2)n1 | 91% | 80% | –
44 | Nc1cc(Cl)nc(SC/C=C/c2ccccc2)n1 | 98% | 96% | IC90 (MT4 [3]): 150 nM; IC50 [4]: 190 nM; IC50 [7]: 70 nM; IC90 (MT4 [8]): 5050 nM

Row | Structure (SMILES) | inhibition [1] | inhibition [2] | other results
45 | CCCCCCCCCSc1nc(N)cc(Cl)n1 | 0% | 0% | –
46 | OCCCNc1cc(Cl)nc(SCc2ccccc2)n1 | 3% | 17% | –
47 | CC(=O)Nc1cc(Cl)nc(SCc2ccc3ccccc3c2)n1 | 53% | 30% | –
48 | COC(=O)c1ccc(CSc2nc(N)cc(Cl)n2)cc1 | 15% | 6% | –
49 | Cc1ccc(CSc2nc(N)cc(Cl)n2)cc1 | 5% | 3% | –
50 | Nc1cc(Cl)nc(SCc2ccccc2)n1 | – | – | IC50 [4]: 6660 nM; IC50 [7]: 1470 nM
51 | Nc1cc(Cl)nc(SCC2=CCCc3ccccc32)n1 | 88% | 47% | IC50 [4]: 16000 nM; IC50 [7]: 600 nM
52 | Nc1cc(Cl)nc(SCC2=Cc3ccccc3CC2)n1 | 87% | 71% | –
53 | Nc1cc(Cl)nc(SCc2ccc(Cl)c(Cl)c2)n1 | 94% | 80% | IC50 [4]: 490 nM; IC50 [7]: 62 nM
54 | CC1(C)CCC(C)(C)c2cc(CSc3nc(N)cc(Cl)n3)ccc21 | 23% | 7% | –
55 | CCN(CC)C(=O)CSc1nc(N)cc(Cl)n1 | 14% | 14% | –
56 | Nc1ccnc(SCc2ccc3ccccc3c2)n1 | 71% | – | inhibition [12]: 50%
57 | Nc1cc(Cl)nc(SCc2cccc(Cl)c2)n1 | 65% | – | –
58 | Nc1cc(Cl)nc(SCc2cc(Cl)cc(Cl)c2)n1 | 65% | – | –
59 | Nc1cc(Cl)nc(NCc2ccc3ccccc3c2)n1 | 17% | 9% | –
60 | Clc1ccnc(SCc2ccc3ccccc3c2)n1 | 86% | 61% | –
61 | Nc1cc(Cl)nc(SCC2CCCCC2)n1 | 13% | 37% | –
62 | Nc1cc(Cl)nc(SCC(=O)O)n1 | 0% | 0% | –
63 | COC(=O)c1cccc(CSc2nc(N)cc(Cl)n2)c1 | 94% | 93% | IC50 [4]: 330 nM; IC50 [7]: 230 nM
64 | Nc1cc(Cl)nc(SCc2ccc(-c3ccccc3)cc2)n1 | 20% | 8% | –
65 | N#Cc1cc(N)nc(SCc2ccc3ccccc3c2)n1 | 93% | 84% | –
